Data on 37 compounds can be found in ChEMBL document CHEMBL1914331, “N-O chemistry for antibiotics: discovery of N-alkyl-N-(pyridin-2-yl)hydroxylamine scaffolds as selective antibacterial agents using nitroso Diels-Alder and ene chemistry” (J Med Chem, 2011).

In data set [1] the test system is Micrococcus luteus. Kind of data set: Antimicrobial activity against Micrococcus luteus ATCC 10240 after 24 hrs by Kirby-Bauer agar diffusion assay. The data set is classed as functional. The method, boiled down:
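Modified Kirby-Bauer well diffusion. Overnight LB cultures (18–24 h) were standardized in 0.9% saline to 0.5 McFarland and mixed into melted MHII agar at 47–50 °C, giving ~5×10³ CFU/mL. 9 mm wells received 50 µL of 2.0 mM compound in 10:1 MeOH:DMSO. Plates were incubated 24 h at 37 °C, then growth-inhibition zone diameter was measured (mm) by caliper.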
For orientation: In agar diffusion tests the substance spreads into inoculated agar from a disc or well.

The test system of data set [2] is MCF7. Kind of data set: Cytotoxicity against human MCF7 cells. The data set is classed as cell-based.
The test system of data set [3] is HeLa. Kind of data set: Cytotoxicity against human HeLa cells. It is filed as cell-based.
For data set [4], the system named is PC-3. Kind of data set: Cytotoxicity against human PC3 cells. It is filed as cell-based.

Where only a bound is given, the exact number is not on record here.

Consider `O=C(Cc1ccccc1)N1OC2C=CC1CC2` (racemic), for which, in data set [1], the “diameter of the inhibition zone (DIZ)” value is “<=14 mm”. The Activity entry in data set [2], in data set [3] and in data set [4] was “Non-toxic” each time.

For the compound `O=C(c1ccccc1)N1OC2C=CC21` (racemic), the “diameter of the inhibition zone (DIZ)” value in data set [1] is “<=14 mm”. For the same compound, the Activity entry in data set [2], in data set [3] and in data set [4] was “Non-toxic” throughout.

Consider `CC(C)(C)OC(=O)N1OC2C=CC1C2` (racemic), for which, in data set [1], the “diameter of the inhibition zone (DIZ)” value is on record as “<=14 mm”. The Activity result in data set [2], in data set [3] and in data set [4] was “Non-toxic” in each case.

With `Brc1ccc(N2OC3C=CC2CC3)nc1` (racemic), the “diameter of the inhibition zone (DIZ)” value in data set [1] is “<=14 mm”. For the same compound, the Activity entry in data set [2], in data set [3] and in data set [4] was “Non-toxic” each time.

With `Clc1ccc(N2OC3C=CC2C3)nc1` (racemic), the “diameter of the inhibition zone (DIZ)” value in data set [1] is “<=14 mm”. Also, the Activity result in data set [2], in data set [3] and in data set [4] was “Non-toxic” in each case.

Regarding `Brc1ccc(N2OC3C=CC2C3)nc1` (racemic), the “diameter of the inhibition zone (DIZ)” value in data set [1] is given as “<=14 mm”. Further, the Activity entry in data set [2], in data set [3] and in data set [4] was “Non-toxic” each time.

As to `Cc1cccc(N2OC3C=CC2C3)n1` (racemic), the “diameter of the inhibition zone (DIZ)” value in data set [1] is given as “<=14 mm”. Besides, the Activity entry in data set [2], in data set [3] and in data set [4] was “Non-toxic” in each case.

Turning to `Cc1cccc(N2OC3C=CC2CC3)n1` (racemic), the “diameter of the inhibition zone (DIZ)” value in data set [1] is “<=14 mm”. In addition, the Activity result in data set [2], in data set [3] and in data set [4] was “Non-toxic” in each case.

As to `Cc1cc(N2OC3C=CC2C3)no1` (racemic), the “diameter of the inhibition zone (DIZ)” value in data set [1] was “<=14 mm”. Further, the Activity result in data set [2], in data set [3] and in data set [4] was “Non-toxic” each time.

Turning to `CO[C@@H]1C=C[C@@H](N(O)C(=O)Cc2ccccc2)C1` (racemic), the “diameter of the inhibition zone (DIZ)” value in data set [1] was “<=14 mm”. The Activity entry in data set [2], in data set [3] and in data set [4] was “Non-toxic” throughout.

Take `CC(C)(C)O[C@@H]1C=C[C@@H](N(O)C(=O)Cc2ccccc2)C1` (racemic): in data set [1], the “diameter of the inhibition zone (DIZ)” value is “<=14 mm”. Moreover, the Activity entry in data set [2], in data set [3] and in data set [4] was “Non-toxic” each time.

For the compound `CO[C@@H]1C=C[C@@H](N(O)C(=O)OC(C)(C)C)C1` (racemic), the “diameter of the inhibition zone (DIZ)” value in data set [1] is reported as “<=14 mm”. Also, the Activity result in data set [2], in data set [3] and in data set [4] was “Non-toxic” in each case.

As to `CO[C@@H]1C=C[C@@H](N(O)C(=O)Cc2ccccc2)CC1` (racemic), the “diameter of the inhibition zone (DIZ)” value in data set [1] is recorded as “<=14 mm”. Moreover, the Activity entry in data set [2], in data set [3] and in data set [4] was “Non-toxic” in each case.

Take `CO[C@@H]1C=CC[C@H]1N(O)C(=O)OC(C)(C)C` (racemic): the “diameter of the inhibition zone (DIZ)” value in data set [1] is “<=14 mm”. Moreover, the Activity result in data set [2], in data set [3] and in data set [4] was “Non-toxic” each time.

As for `O[C@H]1C=C[C@@H](N(O)c2ccc(Br)cn2)C1` (racemic), the “diameter of the inhibition zone (DIZ)” value in data set [1] is recorded as over 14 mm. The Activity entry in data set [2], in data set [3] and in data set [4] was “Non-toxic” in each case.

As for `O[C@@H]1C=C[C@@H](N(O)c2ccc(Br)cn2)C1` (racemic), the “diameter of the inhibition zone (DIZ)” value in data set [1] was over 14 mm. For the same compound, the Activity entry in data set [2], in data set [3] and in data set [4] was “Non-toxic” each time.

Regarding `CC(C)(C)O[C@@H]1C=C[C@@H](N(O)c2ccc(Br)cn2)CC1` (racemic), the “diameter of the inhibition zone (DIZ)” value in data set [1] was over 14 mm. Moreover, the Activity result in data set [2], in data set [3] and in data set [4] was “Non-toxic” each time.

Take `C=CCO[C@@H]1C=C[C@@H](N(O)c2ccc(Br)cn2)CC1` (racemic): the “diameter of the inhibition zone (DIZ)” value in data set [1] is over 14 mm. The Activity result in data set [2], in data set [3] and in data set [4] was “Non-toxic” throughout.

For the compound `Cc1cccc(N(O)[C@@H]2C=C[C@@H](OC(C)C)CC2)n1` (racemic), the “diameter of the inhibition zone (DIZ)” value in data set [1] was over 14 mm. For the same compound, the Activity result in data set [2], in data set [3] and in data set [4] was “Non-toxic” each time.

As to `Cc1cccc(N(O)[C@@H]2C=C[C@@H](OC(C)(C)C)CC2)n1` (racemic), in data set [1], the “diameter of the inhibition zone (DIZ)” value is on record as over 14 mm. The Activity entry in data set [2], in data set [3] and in data set [4] was “Non-toxic” in each case.

For `CO[C@@H]1C=CC[C@H]1N(O)c1ccc(Cl)cn1` (racemic), in data set [1], the “diameter of the inhibition zone (DIZ)” value is reported as over 14 mm. The Activity result in data set [2], in data set [3] and in data set [4] was “Non-toxic” each time.

On to `O[C@@H]1C=CC[C@H]1N(O)c1ccc(Br)cn1` (racemic), for which the “diameter of the inhibition zone (DIZ)” value in data set [1] is on record as over 14 mm. The Activity result in data set [2], in data set [3] and in data set [4] was “Non-toxic” in each case.

Regarding `O[C@@H]1C=CCC[C@H]1N(O)c1ccc(Br)cn1` (racemic), the “diameter of the inhibition zone (DIZ)” value in data set [1] is given as over 14 mm. In addition, the Activity result in data set [2], in data set [3] and in data set [4] was “Non-toxic” throughout.

Regarding `CO[C@@H]1C=CC[C@H]1N(O)c1ccc(Br)cn1` (racemic), the “diameter of the inhibition zone (DIZ)” value in data set [1] was over 14 mm. The Activity entry in data set [2], in data set [3] and in data set [4] was “Non-toxic” throughout.

Regarding `CC(C)O[C@@H]1C=CC[C@H]1N(O)c1ccc(Br)cn1` (racemic), in data set [1], the “diameter of the inhibition zone (DIZ)” value is over 14 mm. In addition, the Activity entry in data set [2], in data set [3] and in data set [4] was “Non-toxic” throughout.

On to `CC(C)O[C@@H]1C=CCC[C@H]1N(O)c1ccc(Br)cn1` (racemic), for which the “diameter of the inhibition zone (DIZ)” value in data set [1] was over 14 mm. For the same compound, the Activity result in data set [2], in data set [3] and in data set [4] was “Non-toxic” in each case.

With `CC(C)(C)O[C@@H]1C=CCC[C@H]1N(O)c1ccc(Br)cn1` (racemic), the “diameter of the inhibition zone (DIZ)” value in data set [1] is reported as over 14 mm. The Activity entry in data set [2], in data set [3] and in data set [4] was “Non-toxic” in each case.

Turning to `C=CCO[C@@H]1C=CCC[C@H]1N(O)c1ccc(Br)cn1` (racemic), the “diameter of the inhibition zone (DIZ)” value in data set [1] is over 14 mm. In addition, the Activity result in data set [2], in data set [3] and in data set [4] was “Non-toxic” each time.

Take `CO[C@@H]1C=CC[C@H]1N(O)c1ncccc1C` (racemic): in data set [1], the “diameter of the inhibition zone (DIZ)” value is on record as over 14 mm. Also, the Activity result in data set [2], in data set [3] and in data set [4] was “Non-toxic” each time.

On to `Cc1cccnc1N(O)[C@@H]1CC=C[C@H]1OC(C)C` (racemic), for which the “diameter of the inhibition zone (DIZ)” value in data set [1] is over 14 mm. Besides, the Activity result in data set [2], in data set [3] and in data set [4] was “Non-toxic” throughout.

Take `Cc1cccc(N(O)[C@@H]2CCC=C[C@H]2OC(C)C)n1` (racemic): the “diameter of the inhibition zone (DIZ)” value in data set [1] is over 14 mm. Also, the Activity result in data set [2], in data set [3] and in data set [4] was “Non-toxic” throughout.

In the case of `Cc1cccc(N(O)[C@@H]2CCC=C[C@H]2OC(C)(C)C)n1` (racemic), the “diameter of the inhibition zone (DIZ)” value in data set [1] is listed as over 14 mm. Moreover, the Activity entry in data set [2], in data set [3] and in data set [4] was “Non-toxic” each time.

For the compound `Cc1cc(N(O)[C@H]2CC=C[C@@H]2OC(C)(C)C)no1` (racemic), the “diameter of the inhibition zone (DIZ)” value in data set [1] was over 14 mm. For the same compound, the Activity entry in data set [2], in data set [3] and in data set [4] was “Non-toxic” in each case.

Take `C=C(CCC=C(C)C)C(CO)N(O)c1ccc(Br)cn1` (racemic): in data set [1], the “diameter of the inhibition zone (DIZ)” value was over 14 mm. The Activity result in data set [2], in data set [3] and in data set [4] was “Non-toxic” each time.

Take `C=C(C)C(CC/C(C)=C/CO)N(O)c1ccc(Br)cn1` (racemic): in data set [1], the “diameter of the inhibition zone (DIZ)” value was over 14 mm. For the same compound, the Activity entry in data set [2], in data set [3] and in data set [4] was “Non-toxic” each time.

Turning to `CC1=CCCCC1N(O)c1cc(C)on1` (racemic), in data set [1], the “diameter of the inhibition zone (DIZ)” value was over 14 mm. The Activity result in data set [2], in data set [3] and in data set [4] was “Non-toxic” in each case.

With `CO[C@@H]1C=CCC[C@H]1N(O)C(=O)Cc1ccccc1` (relative stereo), the “diameter of the inhibition zone (DIZ)” value in data set [1] was “<=14 mm”. Also, the Activity entry in data set [2], in data set [3] and in data set [4] was “Non-toxic” each time.
